Results as given in ChEMBL document CHEMBL3352630, “Sequestered fulvinol-related polyacetylenes in Peltodoris atromaculata” (J Nat Prod, 2014).

Legend:
[1] = Growth inhibition of human Hs683 cells after 72 hrs by MTT assay; format: functional, cell-based; conditions: Hs 683, 72 h
Summary of the method: (§1)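 Human cancer cells (carcinoma: A549, MCF-7, PC-3; glioma: Hs683, U373; melanoma: SK-MEL-28) were cultured with the test compound for 72 h. Growth was read by MTT colorimetric assay, and the IC50 for in vitro growth inhibition is given in μM. Etoposide was run alongside as the reference agent.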

SK-MEL-28 = assay: Growth inhibition of human SK-MEL-28 cells after 72 hrs by MTT assay; format: functional, cell-based; conditions: SK-MEL-28, 72 h; summary of the method: as §1
[2] = Growth inhibition of human PC3 cells after 72 hrs by MTT assay; format: functional, cell-based; conditions: PC-3, 72 h; summary of the method: as §1
MCF7 = assay: Growth inhibition of human MCF7 cells after 72 hrs by MTT assay; format: functional, cell-based; conditions: MCF7, 72 h; summary of the method: as §1
A549 = assay: Growth inhibition of human A549 cells after 72 hrs by MTT assay; format: functional, cell-based; conditions: A549, 72 h; summary of the method: as §1
[3] = Growth inhibition of human U373 cells after 72 hrs by MTT assay; format: functional, cell-based, U-373MG ATCC; conditions: U373 MG; summary of the method: as §1

IC50 (SK-MEL-28)	IC50 (MCF7)	IC50 (A549)	Structure (SMILES)	IC50 [1]	IC50 [2]	IC50 [3]
11 µM	23 µM	28 µM	C#C[C@@H](O)/C=C/CCCCCCCCC/C=C\CCCC/C=C\CCCC/C=C\CCCCCCCCCCCCC/C=C/[C@H](O)C#C	36 µM	18 µM	19 µM
> 100 µM	82 µM	37 µM	C#CC(=O)/C=C/CCCCCCCCC/C=C\CCCC/C=C\CCCC/C=C\CCCCCCCCCCCCC/C=C/C(=O)C#C	> 100 µM	86 µM	> 100 µM
1 µM	17 µM	0.1 µM	COc1cc([C@@H]2c3cc4c(cc3[C@@H](O[C@@H]3O[C@@H]5CO[C@@H](C)O[C@H]5[C@H](O)[C@H]3O)[C@H]3COC(=O)[C@H]23)OCO4)cc(OC)c1O [ETOPOSIDE]	1 µM	2 µM	7 µM
3 µM	15 µM	31 µM	C#C[C@@H](O)/C=C/CCCCCCCCCCCCC/C=C\CCCC/C=C\CCCC/C=C\C/C=C\CCCCCC(O)/C=C/[C@H](O)C#C (some centres undefined)	23 µM	32 µM	15 µM
